# pIC50: −log10 of the molar value.
# Experiments:
# L1210 = assay: Concentration required to inhibit proliferation of cultured lymphoid leukemia L1210 cells to 50% growth over 48 hours; assay type: functional, cell-based; conditions: Mus musculus, L1210, 48 h
# Procedure, shortened: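 Cultured lymphoid leukemia L1210 cells were exposed to agent for 48 h. IC50 is the micromolar concentration that holds proliferation to 50% growth.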
# P388 [1] = assay: Compound was evaluated for antitumor activity against mice implanted with lymphatic leukemia P388 cells (10e6 tumor cells) after intraperitoneal administration of 100 mg/kg per injection (1-5 days); assay type: functional; conditions: Mus musculus, P388, ip
# Procedure, shortened: (§1)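 Mice implanted ip with 10⁶ lymphocytic leukemia P388 cells; drug given ip on days 1-5. Read-out is % increase in life span (% ILS) versus untreated controls, reported at the highest nontoxic dose tested.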
# P388 [2] = assay: Compound was evaluated for antitumor activity against mice implanted with lymphatic leukemia P388 cells (10e6 tumor cells) after intraperitoneal administration of 200 mg/kg per injection; assay type: functional; conditions: Mus musculus, P388, ip
# P388 [3] = assay: Compound was evaluated for antitumor activity against mice implanted with lymphatic leukemia P388 cells (10e6 tumor cells) after intraperitoneal administration of 200 mg/kg per injection (1-5 days); assay type: functional; conditions: Mus musculus, P388, ip; procedure, shortened: as §1
# [4] = Compound's concentration required to inhibit proliferation of cultured KB cells to 50% growth during 48 hours.; assay type: functional, cell-based; conditions: Homo sapiens
Structure (SMILES),pIC50 (L1210),further results
CCOC(=O)Nc1cc(NC(C)C(O)COc2ccccc2)c([N+](=O)[O-])c(N)n1 (stereo unspecified),4.26,–
CCOC(=O)Nc1cc(N[C@@H](C)[C@H](O)c2ccc(O)cc2)c(N)c(N)n1,6.21,ILS at 100 mg/kg (P388 [1]): 58%
CCOC(=O)Nc1cc(N/N=C/c2ccccc2)c(N)c(N)n1,–,ILS at 200 mg/kg (P388 [2]): 3%
CCOC(=O)Nc1cc(NC(C)C(=O)c2ccc3c(c2)OCO3)c([N+](=O)[O-])c(N)n1 (stereo unspecified),4.16,–
CCOC(=O)Nc1cc(N[C@H](C)C(=O)c2ccccc2)c([N+](=O)[O-])c(N)n1,4.62,ILS at 200 mg/kg (P388 [3]): 0%
CCOC(=O)Nc1cc(NN(C)C(=N)c2ccccc2)c([N+](=O)[O-])c(N)n1,< 4.00,–
COc1ccc(/C(=N/O)C(C)N)cc1 (stereo unspecified),< 4.00,–
CCOC(=O)Nc1cc(N[C@@H](C)C(=O)c2ccc(O)cc2)c([N+](=O)[O-])c(N)n1,4.62,–
CCCCC(=O)C(C)Nc1cc(NC(=O)OCC)nc(N)c1[N+](=O)[O-] (stereo unspecified),4.27,–
CCOC(=O)Nc1cc(NC(C)C(O)c2ccc(O)cc2)c([N+](=O)[O-])c(N)n1 (stereo unspecified),4.92,–
CCOC(=O)Nc1cc(NC(C)C(=O)c2ccc(O)cc2)c([N+](=O)[O-])c(N)n1 (stereo unspecified),5.92,ILS at 100 mg/kg (P388 [1]): 71%
CCCCC(Nc1cc(NC(=O)OCC)nc(N)c1[N+](=O)[O-])C(C)O (stereo unspecified),4.25,–
CCOC(=O)Nc1cc(NC(C)C(O)Cc2ccccc2)c([N+](=O)[O-])c(N)n1 (stereo unspecified),4.28,–
CCOC(=O)Nc1cc(N[C@H](C)[C@@H](O)c2ccccc2)c(N)c(N)n1,5.23,ILS at 200 mg/kg (P388 [3]): 10%
CCOC(=O)Nc1cc(N[C@@H](C)[C@H](O)c2ccc(O)cc2)c([N+](=O)[O-])c(N)n1,4.92,ILS at 200 mg/kg (P388 [3]): 20%
CCCCC(O)C(C)Nc1cc(NC(=O)OCC)nc(N)c1N (stereo unspecified),4.74,ILS at 200 mg/kg (P388 [3]): 10%
CCOC(=O)Nc1cc(NC(C)C(=O)Cc2ccccc2)c([N+](=O)[O-])c(N)n1 (stereo unspecified),5.00,ILS at 200 mg/kg (P388 [3]): 10%

Structure (SMILES),pIC50 (L1210),further results
CCCCC(Nc1cc(NC(=O)OCC)nc(N)c1[N+](=O)[O-])C(C)=O (stereo unspecified),4.51,–
CCOC(=O)Nc1cc(N[C@H](C)[C@@H](O)c2ccccc2)c([N+](=O)[O-])c(N)n1,4.51,ILS at 200 mg/kg (P388 [3]): 0%
CCOC(=O)Nc1cc(N[C@H](C)[C@@H](O)c2ccc(O)cc2)c([N+](=O)[O-])c(N)n1,4.64,ILS at 200 mg/kg (P388 [3]): 0%
CCOC(=O)Nc1cc(N)c([N+](=O)[O-])c(N)n1,–,pIC50 [4]: 4.32; ILS at 200 mg/kg (P388 [2]): 0%
CCOC(=O)Nc1cc(NC(C)C(O)COc2ccccc2)c(N)c(N)n1 (stereo unspecified),4.68,–
CCOC(=O)Nc1cc(NCCc2ccccc2)c([N+](=O)[O-])c(N)n1,–,pIC50 [4]: < 4.00
CCCCC(O)C(C)Nc1cc(NC(=O)OCC)nc(N)c1[N+](=O)[O-] (stereo unspecified),4.26,–
CCOC(=O)Nc1cc(N[C@@H](C)[C@H](O)c2ccccc2)c([N+](=O)[O-])c(N)n1,5.11,ILS at 200 mg/kg (P388 [3]): 53%
CCOC(=O)Nc1cc(NC(C)C(=O)COc2ccccc2)c([N+](=O)[O-])c(N)n1 (stereo unspecified),4.05,–
CCOC(=O)Nc1cc(N[C@H](C)C(=O)c2ccc(O)cc2)c([N+](=O)[O-])c(N)n1,4.36,–
CCOC(=O)Nc1cc(NC(/C(=N/O)c2ccccc2)c2ccccc2)c([N+](=O)[O-])c(N)n1 (stereo unspecified),4.35,–
CCOC(=O)Nc1cc(NC(CC)C(=O)c2ccccc2)c([N+](=O)[O-])c(N)n1 (stereo unspecified),< 4.00,–
CCOC(=O)Nc1cc(N[C@H](C)[C@@H](O)c2ccc(O)cc2)c(N)c(N)n1,4.29,ILS at 200 mg/kg (P388 [3]): 0%
CCOC(=O)Nc1cc(NCCc2ccccc2)c(N)c(N)n1,–,pIC50 [4]: 4.12
CCOC(=O)Nc1cc(NC(CC)C(O)c2ccccc2)c([N+](=O)[O-])c(N)n1 (stereo unspecified),4.66,–
CCOC(=O)Nc1cc(N[C@@H](C)/C(=N\O)c2ccc(O)cc2)c([N+](=O)[O-])c(N)n1,4.59,–
CCOC(=O)Nc1cc(NC(C)C(O)c2ccc3c(c2)OCO3)c([N+](=O)[O-])c(N)n1 (stereo unspecified),4.68,–

# — ChEMBL document CHEMBL1126221, “Antimitotic agents: structure-activity studies with some pyridine derivatives” (J Med Chem, 1992)
